From ChEMBL document CHEMBL1268937, “Design of more potent squalene synthase inhibitors with multiple activities” (Bioorg Med Chem, 2010)
pIC50: −log10 of the molar value. Calls of active or inactive are those of the source. The rule behind the calls is not given here.

Legend:
Squalene synthase = molecular target: T1, Squalene synthase (Rattus norvegicus, UniProt Q02769); experiment: Inhibition of squalene synthase in rat liver microsomes assessed as [3H] FPP to squalene conversion level after 10 mins by scintillation counting; design: species or system Microsome
T1 sequence (Q02769 whole entry): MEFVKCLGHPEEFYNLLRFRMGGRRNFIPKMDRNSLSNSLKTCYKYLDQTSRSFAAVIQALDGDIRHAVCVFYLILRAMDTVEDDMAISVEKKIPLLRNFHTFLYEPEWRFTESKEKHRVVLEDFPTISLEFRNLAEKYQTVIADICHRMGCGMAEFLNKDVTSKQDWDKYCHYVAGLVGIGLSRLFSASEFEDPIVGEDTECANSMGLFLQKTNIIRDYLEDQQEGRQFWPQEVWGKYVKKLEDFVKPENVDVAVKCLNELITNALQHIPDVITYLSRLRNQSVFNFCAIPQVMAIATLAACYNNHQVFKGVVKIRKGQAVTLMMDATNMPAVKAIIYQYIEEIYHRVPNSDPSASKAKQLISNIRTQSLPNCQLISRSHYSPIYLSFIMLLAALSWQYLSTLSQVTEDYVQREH
In short: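 Rat liver microsomes (18 µg protein/mL) in 50 mM phosphate pH 7.4 with 10 mM MgCl2 and 0.5 mM NADPH, preincubated with compounds for 10 min at 37 °C. Started with [3H]FPP and run for 10 min at 37 °C. Stopped with 15% ethanolic KOH, then 65 °C for 30 min. Squalene extracted into petroleum ether, washed and counted by scintillation. Triplicates; IC50 is the concentration giving 50% inhibition.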

Glycine max [1] = experiment: Inhibition of soybean lipoxygenase at up to 150 uM; settings: TDE = time-dependent effect
In short: (§1)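 Soybean lipoxygenase (250 U/mL) with sodium linoleate (100 µM) as substrate in Tris-HCl pH 9.0. Compounds added in 60% ethanol. Absorbance at 234 nm followed for 6 min at 28 °C. Each concentration assayed twice.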

Liver microsomes = experiment: Antioxidant activity in rat hepatic microsomes assessed as inhibition of lipid peroxidation after 45 min by spectrophotometric analysis; assay type: functional, Microsome
In short: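 Non-enzymatic peroxidation of rat hepatic microsomal lipids in buffer (150 mM, pH 7.4). Compounds in DMSO, 10 µM–1 mM. Started with fresh FeSO4 and incubated at 37 °C for 45 min. Thiobarbituric acid-reactive material read at 535 against 600 nm. Run in duplicate.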

Rattus norvegicus [2] = experiment: Antiinflammatory activity in Wistar rat assessed as inhibition of carrageenan-induced paw edema at 300 umol/kg, ip after 3.5 hrs; assay type: functional; design: scale not given: the % may be the effect or the level left
In short: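 Male Wistar rats (150–180 g) received 0.1 mL of 2% w/v carrageenan in saline intradermally into the right hind paw; the left paw served as control. Compounds were given ip right after carrageenan. Edema was taken as paw weight increase at 3.5 h and expressed as % inhibition versus the control group. Means of 8–10 rats; Student's t-test.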

Glycine max [3] = experiment: (§2) Inhibition of soybean lipoxygenase measured for 6 mins; in short: as §1
[4] = as §2; design: species or system Glycine max; in short: as §1
Rattus norvegicus [5] = experiment: Antidyslipidemic activity against triton WR-1339-induced hyperlipidemia in rat assessed as reduction in plasma total cholesterol level at 56 umol/kg, ip after 24 hrs relative to control; assay type: functional; design: scale not given: the % may be the effect or the level left
In short: (§3)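 Hyperlipidemia induced in male Wistar rats by ip Triton WR 1339 (200 mg/kg, aqueous). Test compounds in saline given ip 1 h later; saline-only controls. Blood drawn from the aorta 24 h later. Plasma total cholesterol, LDL-cholesterol and triglycerides measured with commercial kits in duplicate. Values are means of 8–10 rats per compound.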

Rattus norvegicus [6] = experiment: Antidyslipidemic activity against triton WR-1339-induced hyperlipidemia in rat assessed as reduction in plasma triglyceride level at 56 umol/kg, ip after 24 hrs relative to control; assay type: functional; design: scale not given: the % may be the effect or the level left; in short: as §3
Rattus norvegicus [7] = experiment: Antidyslipidemic activity against triton WR-1339-induced hyperlipidemia in rat assessed as reduction in plasma LDL-cholesterol level at 56 umol/kg, ip after 24 hrs relative to control; assay type: functional; design: scale not given: the % may be the effect or the level left; in short: as §3

For Br.COc1ccc2cc(C3(O)CN(C)C4CCCCC4O3)ccc2c1 (stereo unspecified), the pIC50 (Squalene synthase) was 4.40, the inhibition (Glycine max [1]) was “tde” and the pIC50 (Liver microsomes) was 3.66. For the same molecule, the Activity (Rattus norvegicus [2]) was 53%, the inhibition (Glycine max [3]) was “Dose-dependent effect” and the pIC50 [4] was 4.08. For the same molecule, the Activity (Rattus norvegicus [5]) was 36%, the Activity (Rattus norvegicus [6]) was 47% and the Activity (Rattus norvegicus [7]) was 33%.

With Br.OC1(c2ccc3ccccc3c2)CN2CCCCC2CO1 (stereo unspecified) the pIC50 (Squalene synthase) was 3.89, the pIC50 (Liver microsomes) was 3.36 and the Activity (Rattus norvegicus [2]) was “Active”. The pIC50 [4] was < 3.52, the Activity (Rattus norvegicus [5]) was 33% and the Activity (Rattus norvegicus [6]) was 41%. For the same molecule, the Activity (Rattus norvegicus [7]) was 42%.

COc1ccc2cc([C@H](C)C(=O)O)ccc2c1 [NAPROXEN] gave an Activity (Rattus norvegicus [2]) of 51% and a pIC50 [4] of 4.62.

For CC(C)(Sc1cc(C(C)(C)C)c(O)c(C(C)(C)C)c1)Sc1cc(C(C)(C)C)c(O)c(C(C)(C)C)c1 [PROBUCOL], the Activity (Rattus norvegicus [5]) was 18%, the Activity (Rattus norvegicus [6]) was 11% and the Activity (Rattus norvegicus [7]) was 18%.

For Br.CN1CCOC(O)(c2ccc3ccccc3c2)C1 (stereo unspecified), the pIC50 (Squalene synthase) was 3.87, the pIC50 (Liver microsomes) was 3.19 and the Activity (Rattus norvegicus [2]) was “Active”. The pIC50 [4] was < 3.52, the Activity (Rattus norvegicus [5]) was 51% and the Activity (Rattus norvegicus [6]) was 40%. It also gave an Activity (Rattus norvegicus [7]) of 36%.

For Br.COc1ccc2cc(-c3ccc(C4(O)CN(C)C5CCCCC5O4)cc3)ccc2c1 (stereo unspecified), the pIC50 (Squalene synthase) was 5.85, the pIC50 (Liver microsomes) was 4.32 and the Activity (Rattus norvegicus [2]) was “Active”. The pIC50 [4] was < 4.00, the Activity (Rattus norvegicus [5]) was 32% and the Activity (Rattus norvegicus [6]) was 82%. For the same molecule, the Activity (Rattus norvegicus [7]) was 54%.

Molecule CN1CC(O)(c2ccc(-c3ccccc3)cc2)OC2CCCCC21 (stereo unspecified) has a pIC50 [4] of 3.96, an Activity (Rattus norvegicus [5]) of 54% and an Activity (Rattus norvegicus [6]) of 49%. It also gave an Activity (Rattus norvegicus [7]) of 51%.

In the case of Br.CN1CCOC(O)(c2ccc(-c3ccc4ccccc4c3)cc2)C1 (stereo unspecified), the pIC50 (Squalene synthase) was 5.72, the pIC50 (Liver microsomes) was 4.15 and the Activity (Rattus norvegicus [2]) was “Active”. The pIC50 [4] was < 4.00, the Activity (Rattus norvegicus [5]) was 37% and the Activity (Rattus norvegicus [6]) was 28%. The Activity (Rattus norvegicus [7]) was 59%.

With Br.COc1ccc2cc(-c3ccc(C4(O)CN(C)CCO4)cc3)ccc2c1 (stereo unspecified) the pIC50 (Squalene synthase) was 5.16, the pIC50 (Liver microsomes) was 4.52 and the pIC50 [4] was < 4.00. It also gave an Activity (Rattus norvegicus [5]) of 41%, an Activity (Rattus norvegicus [6]) of 30% and an Activity (Rattus norvegicus [7]) of 9%.

For Br.CN1CC(O)(c2ccc(-c3ccc4ccccc4c3)cc2)OC2CCCCC21 (stereo unspecified), the pIC50 (Squalene synthase) was 6.10, the pIC50 (Liver microsomes) was 3.93 and the pIC50 [4] was < 4.00. The Activity (Rattus norvegicus [5]) was 43%, the Activity (Rattus norvegicus [6]) was 32% and the Activity (Rattus norvegicus [7]) was 48%.

For Br.COc1ccc2cc(-c3ccc(C4(O)CN5CCCCC5CO4)cc3)ccc2c1 (stereo unspecified), the pIC50 (Squalene synthase) was 4.74, the pIC50 (Liver microsomes) was 4.19 and the Activity (Rattus norvegicus [2]) was “Active”. For the same molecule, the pIC50 [4] was < 4.00, the Activity (Rattus norvegicus [5]) was 19% and the Activity (Rattus norvegicus [6]) was 6%. The Activity (Rattus norvegicus [7]) was 29%.

With Br.COc1ccc2cc(C3(O)CN4CCCCC4CO3)ccc2c1 (stereo unspecified) the pIC50 (Squalene synthase) was 4.73, the inhibition (Glycine max [1]) was “tde” and the pIC50 (Liver microsomes) was 3.41. For the same molecule, the Activity (Rattus norvegicus [2]) was “Active”, the inhibition (Glycine max [3]) was “Dose-dependent effect” and the pIC50 [4] was 4.28. The Activity (Rattus norvegicus [5]) was 45%, the Activity (Rattus norvegicus [6]) was 37% and the Activity (Rattus norvegicus [7]) was 46%.

In the case of Br.COc1ccc2cc(C3(O)CN(C)CCO3)ccc2c1 (stereo unspecified), the pIC50 (Squalene synthase) was 3.81, the inhibition (Glycine max [1]) was “tde” and the pIC50 (Liver microsomes) was 3.05. For the same molecule, the Activity (Rattus norvegicus [2]) was 58%, the inhibition (Glycine max [3]) was “Dose-dependent effect” and the pIC50 [4] was 4.70. For the same molecule, the Activity (Rattus norvegicus [5]) was 62%, the Activity (Rattus norvegicus [6]) was 51% and the Activity (Rattus norvegicus [7]) was 24%.

For Br.OC1(c2ccc(-c3ccc4ccccc4c3)cc2)CN2CCCCC2CO1 (stereo unspecified), the pIC50 (Liver microsomes) was 3.93, the Activity (Rattus norvegicus [2]) was “Active” and the pIC50 [4] was < 4.00. The Activity (Rattus norvegicus [5]) was 49%, the Activity (Rattus norvegicus [6]) was 34% and the Activity (Rattus norvegicus [7]) was 33%.

For Br.CN1CC(O)(c2ccc3ccccc3c2)OC2CCCCC21 (stereo unspecified), the pIC50 (Squalene synthase) was 4.82, the pIC50 (Liver microsomes) was 3.22 and the Activity (Rattus norvegicus [2]) was 54%. The pIC50 [4] was < 3.52, the Activity (Rattus norvegicus [5]) was 43% and the Activity (Rattus norvegicus [6]) was 51%. The Activity (Rattus norvegicus [7]) was 39%.
